In ChEMBL document CHEMBL3580567 (J Med Chem, 2015):
≈ marks a conversion by molar mass, not a printed value. Calls of active or inactive are those of the source. No cut-off for these calls is given here.

Key:
[1] = Thermodynamic solubility in phosphate buffer at pH 7.4 after 24 hrs by UV spectra analysis; assay type: physicochemical; details: read-out: Therm_solubility
Summary of the method: (§1)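 Thermodynamic solubility: about 1 mg of solid was saturated in 200 µL buffer and stirred 24 h at rt at 320 rpm, then centrifuged. Supernatant was diluted with buffer-MeCN 80:20 and read by UV at its absorbance maximum. Values were quantified against a calibration line from a 10 mM DMSO stock, checked with a quality-control standard. Runs were in triplicate. The buffers were pH 7.4 phosphate 45 mM and NH4Cl for the basic pH.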

[2] = target: T1, Melatonin receptor type 1B (Homo sapiens) (UniProt P49286); experiment: Agonist activity at human melatonin receptor-2 transfected in CHO cell membranes after 1 hr by GTPgammaS binding assay relative to melatonin; assay type: functional
T1 sequence (whole entry): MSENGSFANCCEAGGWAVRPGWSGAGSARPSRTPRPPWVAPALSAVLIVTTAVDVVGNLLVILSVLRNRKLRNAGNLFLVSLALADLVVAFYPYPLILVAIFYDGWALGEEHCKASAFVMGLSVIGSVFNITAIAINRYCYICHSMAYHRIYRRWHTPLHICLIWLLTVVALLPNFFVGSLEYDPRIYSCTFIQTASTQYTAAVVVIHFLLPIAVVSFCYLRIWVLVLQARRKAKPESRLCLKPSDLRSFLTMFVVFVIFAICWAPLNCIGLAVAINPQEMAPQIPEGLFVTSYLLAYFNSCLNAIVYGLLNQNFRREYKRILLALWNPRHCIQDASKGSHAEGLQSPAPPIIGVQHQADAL
Summary of the method: (§2)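 CHO membranes (20 µg/mL) stably expressing human MT1 or MT2 in 20 mM HEPES pH 7.4, 100 mM NaCl, 3 µM GDP, 3 mM MgCl2, 20 µg/mL saponin. Incubated with 0.2 nM [35S]GTPγS for 1 h at rt, then filtered. Non-specific binding defined with 10 µM GTPγS. Seven concentrations in duplicate; EC50 and Emax fitted.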

[3] = target: T2, Melatonin receptor type 1B (Homo sapiens, UniProt P49286); experiment: Displacement of 2-[125I]-iodomelatonin from human melatonin receptor-2 transfected in CHO cell membranes after 120 mins
T2 sequence (P49286 whole entry): T1 sequence (whole entry)

[4] = target: T3, Melatonin receptor type 1A (Homo sapiens, UniProt P48039); experiment: Displacement of 2-[125I]-iodomelatonin from human melatonin receptor-1 transfected in CHO cell membranes after 120 mins
T3 sequence (P48039 whole entry): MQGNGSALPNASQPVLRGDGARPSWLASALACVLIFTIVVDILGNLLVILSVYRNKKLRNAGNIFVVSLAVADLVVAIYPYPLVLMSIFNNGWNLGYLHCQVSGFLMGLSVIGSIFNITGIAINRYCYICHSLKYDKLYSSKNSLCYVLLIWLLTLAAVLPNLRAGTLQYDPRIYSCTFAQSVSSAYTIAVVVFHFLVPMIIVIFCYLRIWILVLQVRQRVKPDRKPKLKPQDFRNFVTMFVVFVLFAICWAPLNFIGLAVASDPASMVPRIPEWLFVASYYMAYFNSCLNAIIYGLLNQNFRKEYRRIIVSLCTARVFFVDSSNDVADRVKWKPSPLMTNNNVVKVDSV

[5] = target: T2, Melatonin receptor type 1B; experiment: Agonist activity at human melatonin receptor-2 transfected in CHO cell membranes after 1 hr by GTPgammaS binding assay; assay type: functional
Homo sapiens = species on record: Homo sapiens; experiment: Selectivity ratio of Ki for human melatonin receptor-1 to Ki for human melatonin receptor-2
[6] = target: T3, Melatonin receptor type 1A; experiment: Agonist activity at human melatonin receptor-1 transfected in CHO cell membranes after 1 hr by GTPgammaS binding assay; assay type: functional
[7] = target: T3, Melatonin receptor type 1A; experiment: Agonist activity at human melatonin receptor-1 transfected in CHO cell membranes after 1 hr by GTPgammaS binding assay relative to melatonin; assay type: functional; summary of the method: as §2
[8] = (§3) Induction of primary neuronal stem cell maturation derived from subgranular zone of dentate gyrus of Wistar rat hippocampus assessed as upregulation of MAP-2 expression at 10 uM incubated for 7 days by DAPI staining-based fluorescence microscopic analysis; assay type: functional; details: Primary neuron
Summary of the method: (§4)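 Neurospheres came from the SGZ of the dentate gyrus of adult male Wistar rats (8-12 weeks). They were grown in DMEM/F12 with 10 ng/mL EGF, 10 ng/mL FGF and B27. After 3 days, cultures were treated with compounds for 7 days. They were then plated on poly-L-lysine coverslips for 48 h with serum and without growth factors. Cells were immunostained for TuJ1 and MAP-2 with DAPI nuclei. Positive cells were counted by fluorescence microscopy in five NS per condition over three independent experiments. Untreated cultures gave basal values.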

[9] = as §3, with “differentiation” for “maturation”, “TuJ1” for “MAP-2”, “days followed by 48 hrs incubation in presence of serum and absence of EGF” for “days”; assay type: functional; details: Primary neuron; summary of the method: as §4
[10] = Thermodynamic solubility in buffer at pH 5.5 after 24 hrs by UV spectra analysis; assay type: physicochemical; details: read-out: Therm_solubility
[11] = Thermodynamic solubility in NH4Cl buffer at pH 9.3 after 24 hrs by UV spectra analysis; assay type: physicochemical; details: read-out: Therm_solubility; summary of the method: as §1
[12] = target: T2, Melatonin receptor type 1B; experiment: Agonist activity at human recombinant melatonin receptor-2 expressed in CHO cells assessed as decrease of cAMP level after 10 mins by HTRF assay; assay type: functional, cell-based
Summary of the method: (§5)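 Functional agonist profiling was done by CEREP on cells expressing human recombinant MT receptors. MT1 was read by cellular dielectric spectroscopy and MT2 by homogeneous time-resolved fluorescence. The protocols are those on the company website.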

[13] = Induction of primary neuronal stem cell differentiation derived from subgranular zone of dentate gyrus of Wistar rat hippocampus assessed as upregulation of TuJ1 expression at 10 uM incubated for 7 days followed by 48 hrs incubation in presence of serum and absence of EGF by DAPI staining-based fluorescence microscopic analysis in presence of melatonin receptor antagonist luzindole; assay type: functional; details: Primary neuron; summary of the method: as §4
[14] = Permeability of the compound at 100 ug/ml after 240 mins by PAMPA; assay type: physicochemical; details: 4 h
Summary of the method: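 For PAMPA-BBB, the filter was coated with porcine brain lipid in dodecane (20 mg/mL). Donor compound was 100 µg/mL in PBS:ethanol 70:30, pH 7.4, and the acceptor held PBS:ethanol 70:30. Plates were incubated 240 min at 25 °C. Acceptor concentration was read by UV-Vis at five wavelengths in four wells, over at least three runs. Eleven quality-control standards were included.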

[15] = as §3, with “analysis in presence of melatonin receptor antagonist luzindole” for “analysis”; assay type: functional, tissue-based; details: Primary neuron; summary of the method: as §4
[16] = target: T1, Melatonin receptor type 1B (Homo sapiens); experiment: Agonist activity at human recombinant melatonin receptor-2 expressed in CHO cells assessed as decrease of cAMP level after 10 mins by HTRF assay relative to melatonin; assay type: functional, cell-based
[17] = target: T3, Melatonin receptor type 1A; experiment: Agonist activity at human recombinant melatonin receptor-1 expressed in CHO cells assessed as effect on impedance by cellular dielectric spectroscopy relative to melatonin; assay type: cell-based
[18] = target: T3, Melatonin receptor type 1A; experiment: Agonist activity at human recombinant melatonin receptor-1 expressed in CHO cells assessed as effect on impedance by cellular dielectric spectroscopy; assay type: cell-based; summary of the method: as §5
[19] = target: T4, 5-hydroxytryptamine receptor 1A (Rattus norvegicus, UniProt P19327); experiment: Displacement of [3H]8-OH DPAT from rat 5HT1A receptor expressed in CHO cells after 30 mins by liquid scintillation counting analysis; assay type: cell-based
T4 sequence (P19327 whole entry): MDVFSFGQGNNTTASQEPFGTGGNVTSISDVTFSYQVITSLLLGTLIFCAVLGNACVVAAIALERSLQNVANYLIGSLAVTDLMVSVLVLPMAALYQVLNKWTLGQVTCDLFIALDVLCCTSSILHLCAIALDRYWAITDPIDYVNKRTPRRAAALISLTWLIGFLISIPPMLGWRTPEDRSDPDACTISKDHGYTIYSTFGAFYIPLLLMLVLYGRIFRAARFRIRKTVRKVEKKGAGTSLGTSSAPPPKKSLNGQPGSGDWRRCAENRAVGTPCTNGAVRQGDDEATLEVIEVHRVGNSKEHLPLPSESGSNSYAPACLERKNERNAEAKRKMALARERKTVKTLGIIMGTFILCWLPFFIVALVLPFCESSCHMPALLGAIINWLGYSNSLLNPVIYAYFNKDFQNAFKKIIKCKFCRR

[20] = target: 5-hydroxytryptamine receptor 2A (Rattus norvegicus, UniProt P14842); experiment: Displacement of [3H]DOB from rat 5HT2A receptor expressed in mouse NIH/3T3 cells after 30 mins by liquid scintillation counting analysis; assay type: cell-based
5-hydroxytryptamine receptor 2A, sequence (P14842 whole entry): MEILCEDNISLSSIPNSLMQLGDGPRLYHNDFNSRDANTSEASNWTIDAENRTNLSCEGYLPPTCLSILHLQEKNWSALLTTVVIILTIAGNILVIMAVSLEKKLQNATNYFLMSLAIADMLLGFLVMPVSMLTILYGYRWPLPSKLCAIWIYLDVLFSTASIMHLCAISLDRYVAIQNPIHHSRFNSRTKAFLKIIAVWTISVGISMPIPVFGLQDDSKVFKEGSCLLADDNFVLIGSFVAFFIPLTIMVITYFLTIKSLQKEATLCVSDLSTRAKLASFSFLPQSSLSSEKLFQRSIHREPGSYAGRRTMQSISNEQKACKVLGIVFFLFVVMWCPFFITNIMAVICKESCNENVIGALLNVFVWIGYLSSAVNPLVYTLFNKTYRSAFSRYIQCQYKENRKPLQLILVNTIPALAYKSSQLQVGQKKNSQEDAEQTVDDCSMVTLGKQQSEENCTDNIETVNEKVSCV

[21] = Solubility in the water; assay type: physicochemical; details: buffer

SMILES	solubility thermodynamic at 24 h [1]	Emax [2]	Ki [3]	Ki [4]	EC50 [5]	Ratio Ki (Homo sapiens)	EC50 [6]	Emax [7]	other results
COc1ccc2cccc(CCNC(C)=O)c2c1 [AGOMELATINE]	804 µM (≈ 196 µg/mL)	–	–	–	–	–	–	–	–
COc1ccc2[nH]cc(CCc3nnco3)c2c1	–	25%	0.068 µM	0.57 µM	0.457 µM	8.6	> 1 µM	–	–
CCn1c(Cc2c[nH]c3ccc(OC)cc23)n[nH]c1=S	–	–	0.22 µM	> 1 µM	> 1 µM	–	–	–	–
C=CCNC(=O)Cc1c[nH]c2ccc(OC)cc12	–	70%	0.0049 µM	0.017 µM	0.132 µM	3.5	0.525 µM	64%	–
C#CCNC(=O)CCc1c[nH]c2ccc(OC)cc12	–	99%	–	–	–	5	–	106%	Activity [8]: inactive; Activity [9]: Active
COc1ccc2[nH]cc(Cc3nnc(C)o3)c2c1	970 µM (≈ 236 µg/mL)	24%	0.016 µM	0.21 µM	0.071 µM	10	> 1 µM	–	–
COc1ccc2[nH]cc(Cc3n[nH]c(=S)o3)c2c1	–	–	0.535 µM	> 1 µM	> 1 µM	–	–	–	–
COc1ccc2[nH]cc(Cc3n[nH]c(=O)o3)c2c1	–	–	0.16 µM	> 1 µM	> 1 µM	–	–	–	–
C#CCNC(=O)Cc1c[nH]c2ccc(OC)cc12	–	82%	0.0038 µM	0.014 µM	0.081 µM	3.6	0.289 µM	67%	–
CCNc1nnc(Cc2c[nH]c3ccc(OC)cc23)s1	1420 µM (≈ 409 µg/mL)	35%	0.017 µM	> 1 µM	0.11 µM	> 500	–	–	solubility thermodynamic at 24 h [10]: 1720 µM (≈ 495 µg/mL); solubility thermodynamic at 24 h [11]: 1440 µM (≈ 414 µg/mL); Activity [9]: Active
C=CCNC(=O)CCc1c[nH]c2ccc(OC)cc12	–	88%	0.00045 µM	0.0025 µM	0.011 µM	5.5	0.204 µM	92%	–
COc1ccc2[nH]cc(CCc3n[nH]c(=S)o3)c2c1	3460 µM (≈ 953 µg/mL)	32%	0.53 µM	> 1 µM	1.1 µM	–	–	–	solubility thermodynamic at 24 h [10]: 907 µM (≈ 250 µg/mL); solubility thermodynamic at 24 h [11]: 18700 µM (≈ 5140 µg/mL)
CCn1c(CCc2c[nH]c3ccc(OC)cc23)n[nH]c1=S	137 µM (≈ 41.4 µg/mL)	–	> 1 µM	> 1 µM	–	–	–	–	solubility thermodynamic at 24 h [10]: 131 µM (≈ 39.6 µg/mL); solubility thermodynamic at 24 h [11]: 208 µM (≈ 62.9 µg/mL)
COc1ccc2[nH]cc(Cc3n[nH]c(=O)n3C)c2c1	–	–	0.56 µM	> 1 µM	> 1 µM	–	–	–	–
COc1ccc2[nH]cc(CCc3n[nH]c(=O)o3)c2c1	2100 µM (≈ 544 µg/mL)	30%	0.004 µM	0.035 µM	0.029 µM	10	0.326 µM	26%	Activity [8]: Active; solubility thermodynamic at 24 h [10]: 1410 µM (≈ 365 µg/mL); EC50 [12]: 0.0055 µM; Activity [13]: inactive; permeability [14]: permeable; solubility thermodynamic at 24 h [11]: 7920 µM (≈ 2050 µg/mL); Activity [15]: inactive; Activity [9]: Active; Emax [16]: 97%; Emax [17]: 100%; EC50 [18]: 0.048 µM
COc1ccc2[nH]cc(CCc3nc(C)no3)c2c1	–	–	> 1 µM	> 1 µM	–	–	–	–	–
COc1ccc2[nH]cc(Cc3ncc(C)o3)c2c1	–	–	> 1 µM	0.28 µM	–	–	0.989 µM	23%	–
COc1ccc2[nH]cc(CCc3ncc(C)o3)c2c1	–	32%	0.498 µM	> 1 µM	0.503 µM	–	–	–	–
COc1ccc2[nH]cc(CCc3n[nH]c(=O)n3C)c2c1	1100 µM (≈ 301 µg/mL)	–	> 1 µM	> 1 µM	–	–	–	–	solubility thermodynamic at 24 h [10]: 860 µM (≈ 234 µg/mL); solubility thermodynamic at 24 h [11]: 1410 µM (≈ 383 µg/mL)
CC(=O)NCCc1c(Cc2ccccc2)[nH]c2ccccc12	–	–	–	–	–	–	–	–	Activity [9]: inactive
COc1ccc2[nH]cc(CCN(C)C)c2c1 [MEBUFOTENIN]	–	28%	0.016 µM	0.21 µM	0.112 µM	10	0.257 µM	62%	Ki [19]: 0.011 µM; Ki [20]: 0.092 µM
COc1ccc2[nH]cc(Cc3nc(C)no3)c2c1	1160 µM (≈ 283 µg/mL)	48%	0.044 µM	0.17 µM	0.295 µM	3.9	0.711 µM	16%	–
COc1ccc2[nH]cc(CCNC(C)=O)c2c1 [MELATONIN]	6640 µM (≈ 1540 µg/mL)	–	–	–	–	–	–	–	Activity [8]: Active; Activity [13]: inactive; Activity [15]: inactive; Activity [9]: Active; solubility [21]: 400 µM (≈ 92.9 µg/mL)
